Ecoli WT expand: growth inhibitors of E. coli BW25113 wild type | OD600 absorbance | growth inhibition, % at 100 µM | actives 0.15% (n = 98,000) | AID 710;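 active = growth inhibition above about 50% at one test dose, limit read from the data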;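 note: growth measured after 20 h incubation at 37 °C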
PostGolgi ctrl: yeast control strain growth, post-Golgi counter-screen. efflux-deficient yeast background strain, growth absorbance A615, 16 h. actives 5% (n = 98,000). inhibition, % at 10 µM
PostGolgi yeast: growth inhibition of a yeast mutant, post-Golgi transport screen; actives 0.9% (n = 98,000); AID 739; inhibition, % at 10 µM; post-Golgi transport phenotypic cell assay;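 note: yeast cells grown in 1536-well plates; yeast grown about 18 h at 30C before absorbance read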
tolC growth inh: growth inhibitors of E. coli BW25113 tolC mutant. OD615. growth inhibition, % at 10 µM (by protocol). actives 2.2% (n = 65,000). AID 573;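 active = growth inhibition at or above a cutoff equal to the mean over every tested compound plus 3 SD, cut at about 60% in these data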;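 note: growth measured after 20 h incubation at 37 °C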
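Test system: E. coli BW25113 ΔtolC::kan bacteria; incubation: 37 °C, 20 h exposure; medium: LB broth supplemented with 50 µg/mL kanamycin; read-out basis: percent growth inhibition; signal: A615 absorbance measurement; compound: 10 µM final, single dose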
* = called active by the depositor; nt = no result shown. Hits are enriched below; roughly 6.3% of the tested compounds scored in any of these assays. Cut-off read from the data, not from the text of the source, unless noted: active = inhibition above about 30%; inactive = the rest.

SMILES	Ecoli WT expand	PostGolgi ctrl	PostGolgi yeast	tolC growth inh
N#CCSc1ncnc2c1cnn2CCO	5	3	-7	nt
COc1ccccc1C(=O)Nc1sc2c(c1C(=O)NCc1ccco1)CCCC2	-1	8	-6	nt
O=C(CC1CCCC1)Nc1ccc2c(c1)CCC2	11	-1	-5	nt
CCC(C)n1cnc2c(c1=O)c1nc3ccccc3nc1n2Cc1ccc(OC)cc1 (stereo unspecified)	-11	36*	-5	nt
O=C(CCCN1C(=O)c2ccccc2C1=O)OC1CSCC1NC(=O)c1ccccc1 (stereo unspecified)	-6	-4	-2	nt
COC(=O)[C@@H](NC(=O)NCc1ccccc1Cl)C(C)C	-5	5	-4	-16
CCCCCCCCNc1ncnc2ccccc12	43	9	44*	nt
CCOC(=O)c1[nH]c(C)c(C(=O)NC)c1C	3	2	2	-12
COCCNS(=O)(=O)c1ccccc1	0	-4	-9	nt
O=C(OCc1ccc(Cl)cc1)c1ccccc1C(=O)c1ccccc1	0	26	0	nt
COc1ccc2c(c1)c(=O)oc1cc(OCC(=O)N3CCC(C)CC3)ccc12	-1	9	1	1
COc1ccc(-c2nc(C#N)c(N3CCc4ccccc4C3)o2)cc1OC	-8	33*	5	nt
CN(C)S(=O)(=O)c1ccc(C(=O)N2CCCC2c2nc3ccccc3s2)cc1 (stereo unspecified)	-7	10	16	-2
O=C1c2ccccc2C(=O)N1CCCCCc1nc(-c2ccccc2)no1	-8	49*	8	55
CCc1cc2cc(C(=O)N3CCN(Cc4ccccc4)CC3)sc2s1	-7	35*	18	98*
CCC1CCCCN1S(=O)(=O)c1ccc(S(=O)(=O)N(Cc2cccs2)C2CC2)cc1 (stereo unspecified)	-19	7	10	25
CN(C(=O)Nc1ccc(Cl)cc1Cl)[C@H]1c2cc(Br)ccc2OC[C@H]1CO	-11	81*	6	nt
O=c1nc2n(c3c4c(sc13)CCC4)CCC2	10	-3	3	-5
O=C(CN1CCN(c2ncccn2)CC1)NCc1ccccc1	0	-5	27	nt
O=C(CSc1nc(Nc2ccccc2)nc(N2CCOCC2)n1)Nc1ccc([N+](=O)[O-])cc1	5	17	44*	nt
O=S(=O)(NCCSc1nnc(-c2ccco2)n1-c1ccccc1)c1ccccc1	-5	2	11	12
CC(C)CC(=O)Nc1ccccc1Oc1ccccc1	6	0	1	nt
Cc1ccc(S(=O)(=O)N(CCC#N)CCN2CCCC2)cc1	-4	30*	6	-8
COc1cccc(-c2cnc(NCc3cc(Cl)ccc3O)n2C)c1	21	71*	-7	-20
O=C(CSc1ncc(-c2ccc(F)cc2)n1Cc1ccco1)Nc1ccc2c(c1)OCO2	2	31*	19	70*
SMILES	Ecoli WT expand	PostGolgi ctrl	PostGolgi yeast	tolC growth inh
Cc1ccc(NS(=O)(=O)c2cc(C(=O)NCc3ccccn3)ccc2Cl)cc1C	7	-8	0	nt
O=C(Nc1cccc(F)c1)C1C2C=CC3(CN(CCCN4CCOCC4)C(=O)C13)O2 (stereo unspecified)	7	-5	-2	-8
Cc1nn(-c2ccccc2)c2[nH]c(=O)c(CNCc3ccc4c(c3)OCO4)cc12	2	-12	13	93*
Cc1ccc2c(c1)n([O-])c1c([n+]2=O)CCCC1	2	5	0	nt
CC1CCCCN1S(=O)(=O)c1ccc(NC(=O)c2cccs2)cc1 (stereo unspecified)	-3	33*	-12	53
CCN(CC)CCNc1c2c(c(C#N)c3nc4ccccc4n13)CCCC2	-4	46*	22	nt
COCCNC(=O)CN(CC1CCCO1)C(=O)CCC(=O)Nc1ccccn1 (stereo unspecified)	3	7	3	5
Cc1ccc2nc(NC(=O)CCCc3nc4ccccc4s3)sc2c1	-4	45*	-3	nt
Cc1ccc(OCCCn2c(CO)nc3ccccc32)cc1	9	7	37*	38
Cc1nc(-c2ccccc2)sc1C(=O)CSc1ccc(F)cc1	-3	13	-1	nt
COc1ccc(-n2c(SCC(=O)NCc3ccco3)nc3c([nH]c4ccccc43)c2=O)cc1	-3	-4	-3	nt
CCN(CC(=O)Nc1ccccc1C(=O)OC)S(=O)(=O)c1ccc(OC)cc1	2	40*	-6	9
N#Cc1c(-c2ccc(Cl)cc2Cl)nc2n(c1=O)CCS2	6	32*	-5	15
CCOCCOCN(C#N)c1nc(OC)nc(N(C)C)n1	0	2	-5	9
C=C(C)c1cccc(C(C)(C)NC(=O)Nc2ncccn2)c1	8	57*	3	-12
O=C(NC(=S)Nc1ccc(Cl)cn1)C(c1ccccc1)c1ccccc1	-1	34*	30	nt
Cc1ccc(Nc2nc(N)nc(CSc3nc4ccccc4s3)n2)cc1	-1	51*	2	nt
CCOC(=O)C1CCCN(C/C(O)=C(\C#N)c2nc(-c3ccccc3)cs2)C1 (stereo unspecified)	2	11	-9	6
CC(C)NC(=O)c1onc(CSc2ccccc2F)c1C(=O)O	-6	39*	-2	nt
N#Cc1nc(COc2ccc(-c3ccccc3)cc2)oc1NCCCN1CCOCC1	15	16	78*	35
CC1CCc2nn(CC(=O)NCCC3=CCCCC3)cc2C1 (stereo unspecified)	8	37*	-5	8
CC(=O)c1ccc(N2CCN(C(=O)c3ccc(Br)cc3)CC2)c(F)c1	-2	54*	87*	12
Cc1ccc(C(=O)N(CC(=O)NC2CCCC2)Cc2cccs2)s1	5	4	8	-6
COc1cc2c(cc1OC)C(c1ccc(-c3ccc(Cl)cc3Cl)o1)=NCC2	-25	17	1	nt
CCOC(=O)N1CCN(CC(=O)Nc2c(C(=O)OC)[nH]c3ccc(Cl)cc23)CC1	0	13	6	86*
SMILES	Ecoli WT expand	PostGolgi ctrl	PostGolgi yeast	tolC growth inh
CCN1C(=O)C(CC(=O)Nc2ccc(Br)cc2)N(CCCc2ccccc2)C1=S (stereo unspecified)	-18	22	23	nt
COc1ccc(-c2nc(-c3cccc(C)c3)nc(N3CCN(C)CC3)c2C#N)cc1	-5	23	-3	nt
CCOC(=O)c1sc(Nc2ccc(C)cc2C)nc1C	10	52*	4	nt
CCOc1ccc(NS(=O)(=O)c2ccc(NC(=O)C3CCCO3)cc2)cc1 (stereo unspecified)	9	-10	-3	nt
COc1ccc(C2CN=NC23CCCc2ccccc2C3=O)cc1 (stereo unspecified)	6	21	2	nt
Cc1ccc(-n2c(-c3ccc(Br)cc3)c[n+]3c2CCc2ccc4cccnc4c2-3)cc1	78*	50*	11	nt
COc1ccc(-c2nc(N3CCCCCC3)sc2C(=O)c2ccccc2)cc1	-17	16	-7	nt
Fc1cccc(-c2cc3nc4c(c(N5CCN(c6cnccn6)CC5)n3n2)CCCC4)c1	nt	nt	nt	-1
CCOC(=O)Cc1c(C)c2ccc(N(CC)CC)cc2oc1=O	-2	1	46*	17

Assay outcomes: PubChem, SRMLSC
